Measured values taken from ChEMBL document CHEMBL1153852, “Steroidal lactones as inhibitors of 17beta-hydroxysteroid dehydrogenase type 5: chemical synthesis, enzyme inhibitory activity, and assessment of estrogenic and androgenic activities” (Eur J Med Chem, 2009).
Calls of active or inactive are those of the source. The calls are words filed in the database; no cut-off is given here.

Assays:
[1] = target: T1, Glucocorticoid receptor (Rattus norvegicus) (UniProt P06536); assay: Binding affinity to rat liver glucocorticoid receptor at 10 uM
T1 sequence (whole entry): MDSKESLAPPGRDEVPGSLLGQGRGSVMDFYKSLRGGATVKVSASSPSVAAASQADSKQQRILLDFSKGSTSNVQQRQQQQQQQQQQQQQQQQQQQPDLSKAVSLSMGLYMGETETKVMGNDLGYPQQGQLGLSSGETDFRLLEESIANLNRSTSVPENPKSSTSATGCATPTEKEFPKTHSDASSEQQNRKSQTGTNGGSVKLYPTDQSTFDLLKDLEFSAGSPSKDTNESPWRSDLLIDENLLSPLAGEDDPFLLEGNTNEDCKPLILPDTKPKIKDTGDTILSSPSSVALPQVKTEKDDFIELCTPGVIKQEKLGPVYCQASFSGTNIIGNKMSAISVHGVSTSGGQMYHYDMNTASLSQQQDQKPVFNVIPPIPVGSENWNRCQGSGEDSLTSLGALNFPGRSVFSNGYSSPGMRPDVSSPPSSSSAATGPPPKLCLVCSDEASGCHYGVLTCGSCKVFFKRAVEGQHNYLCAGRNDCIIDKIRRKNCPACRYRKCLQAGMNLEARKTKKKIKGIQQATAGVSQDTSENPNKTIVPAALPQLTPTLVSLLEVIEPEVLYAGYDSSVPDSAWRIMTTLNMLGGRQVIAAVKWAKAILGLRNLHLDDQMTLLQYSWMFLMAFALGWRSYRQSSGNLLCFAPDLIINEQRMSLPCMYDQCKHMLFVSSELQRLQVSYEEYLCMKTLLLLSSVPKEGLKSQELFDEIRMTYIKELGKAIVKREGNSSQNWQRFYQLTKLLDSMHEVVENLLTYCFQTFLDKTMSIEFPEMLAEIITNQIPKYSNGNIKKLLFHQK
Method in brief: (§1)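 Rat liver glucocorticoid receptor competitive binding, reported as % binding. Bound and free steroid are separated by dextran-coated charcoal adsorption instead of protamine sulfate precipitation.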

[2] = target: T2, 17-beta-hydroxysteroid dehydrogenase type 2 (Homo sapiens) (UniProt P37059); assay: Inhibition of human 17beta-HSD2 expressed in HEK293 cells assessed as enzyme-mediated transformation of [14C]-testosterone in to [14C]-4-androstene-3,17-dione at 0.1 uM; format: cell-based
T2 sequence (whole entry): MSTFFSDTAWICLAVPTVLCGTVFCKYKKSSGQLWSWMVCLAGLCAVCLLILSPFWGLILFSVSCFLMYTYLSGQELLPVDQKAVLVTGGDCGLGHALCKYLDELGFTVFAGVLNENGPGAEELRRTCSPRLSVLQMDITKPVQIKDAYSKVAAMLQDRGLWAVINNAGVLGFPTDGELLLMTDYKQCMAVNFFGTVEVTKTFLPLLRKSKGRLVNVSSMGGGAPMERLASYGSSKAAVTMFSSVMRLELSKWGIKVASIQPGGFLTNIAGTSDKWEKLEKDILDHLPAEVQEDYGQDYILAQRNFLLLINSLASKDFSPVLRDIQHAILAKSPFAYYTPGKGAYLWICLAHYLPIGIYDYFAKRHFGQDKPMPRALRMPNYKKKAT

[3] = target: T3, Progesterone receptor (Rattus norvegicus) (UniProt Q63449); assay: Binding affinity to rat uterus progesterone receptor at 0.1 uM
T3 sequence (whole entry): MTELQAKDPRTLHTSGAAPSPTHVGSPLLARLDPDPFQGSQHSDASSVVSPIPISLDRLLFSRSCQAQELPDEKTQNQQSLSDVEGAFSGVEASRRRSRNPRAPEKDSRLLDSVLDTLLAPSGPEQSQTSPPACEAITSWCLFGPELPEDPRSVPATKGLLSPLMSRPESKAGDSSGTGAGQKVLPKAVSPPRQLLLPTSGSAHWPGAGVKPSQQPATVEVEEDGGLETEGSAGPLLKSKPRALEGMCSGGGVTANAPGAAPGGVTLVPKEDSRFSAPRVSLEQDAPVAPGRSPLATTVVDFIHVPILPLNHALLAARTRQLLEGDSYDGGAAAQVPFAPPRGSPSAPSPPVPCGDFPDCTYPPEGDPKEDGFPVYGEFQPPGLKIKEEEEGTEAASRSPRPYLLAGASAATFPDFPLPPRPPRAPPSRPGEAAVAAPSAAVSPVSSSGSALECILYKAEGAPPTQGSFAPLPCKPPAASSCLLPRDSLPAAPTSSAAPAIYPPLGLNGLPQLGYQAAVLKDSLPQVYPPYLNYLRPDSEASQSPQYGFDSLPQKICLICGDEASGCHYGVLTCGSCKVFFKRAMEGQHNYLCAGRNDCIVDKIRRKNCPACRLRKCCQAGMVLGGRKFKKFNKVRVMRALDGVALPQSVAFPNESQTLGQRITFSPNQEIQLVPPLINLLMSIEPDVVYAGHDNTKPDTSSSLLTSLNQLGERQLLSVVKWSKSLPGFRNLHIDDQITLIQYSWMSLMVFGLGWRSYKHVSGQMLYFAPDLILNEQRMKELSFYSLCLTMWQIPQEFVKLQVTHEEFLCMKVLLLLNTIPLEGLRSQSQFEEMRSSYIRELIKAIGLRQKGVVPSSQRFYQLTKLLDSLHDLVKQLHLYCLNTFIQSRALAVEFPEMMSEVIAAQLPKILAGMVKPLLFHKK

[4] = target: T4, 17-beta-hydroxysteroid dehydrogenase type 1 (Homo sapiens) (UniProt P14061); assay: Inhibition of human 17beta-HSD1 expressed in HEK293 cells assessed as enzyme-mediated transformation of [14C]-E1 in to [14C]-E2 at 1 uM; format: cell-based
T4 sequence (whole entry): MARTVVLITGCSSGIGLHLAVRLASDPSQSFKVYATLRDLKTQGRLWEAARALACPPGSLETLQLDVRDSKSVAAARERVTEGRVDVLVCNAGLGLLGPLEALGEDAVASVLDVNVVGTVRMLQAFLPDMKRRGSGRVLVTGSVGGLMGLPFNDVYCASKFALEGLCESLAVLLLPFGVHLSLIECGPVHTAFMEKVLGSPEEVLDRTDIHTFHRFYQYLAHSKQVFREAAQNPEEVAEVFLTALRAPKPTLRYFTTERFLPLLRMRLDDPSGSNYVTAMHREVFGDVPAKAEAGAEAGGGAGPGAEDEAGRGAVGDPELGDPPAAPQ

[5] = target: T1, Glucocorticoid receptor (Rattus norvegicus); assay: Binding affinity to rat liver glucocorticoid receptor at 1 uM; method in brief: as §1
[6] = target: T3, Progesterone receptor (Rattus norvegicus); assay: Binding affinity to rat uterus progesterone receptor at 1 uM

CC1(C)CC[C@@]2(CC[C@H]3[C@@H]4CCc5cc(O)ccc5[C@H]4CC[C@@]32C)OC1=O was tested, and the Activity [1] was 24%, the Activity [2] was “inactive” and the Activity [3] was 11%.
For CC1(C)CC[C@@]2(CC[C@H]3[C@@H]4CCc5ccccc5[C@H]4CC[C@@]32C)OC1=O, the inhibition [4] was 50%, the Activity [5] was 0% and the Activity [6] was 5%.
